High-throughput results (PubChem)
GPR7 antag: GPR7 receptor antagonists, primary screen, cell-based, fluorescence, single concentration. 290,000 compounds, 1.1% hits. Neuropeptides B/W receptor type 1 (Homo sapiens), P48145. GPR7-expressing cells, fluorescence antagonist assay. inhibition, % at 4.4 µM; in the data active = inhibition above about 16%, passing the limit was not always enough;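 also: cells stimulated with the agonist NPW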
CHO parental Ca: ATP-evoked calcium signal inhibitors, parental CHO, primary screen, counter-screen for OX1R antagonist project, cell-based, fluorescence, Fluo-8 calcium dye. parental CHO-K1, ATP-induced calcium, Fluo-8 fluorescence. inhibition, % at 5.6 µM. 330,000 compounds, 0.63% hits. AID 463079, 2010;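 active = inhibition above that plate's mean sample inhibition plus 3 SD, cut at about 26% in these data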
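Material: parental CHO cells / Compound: single nominal dose of 5.6 µM per compound / Signal: Fluo-8 fluorescence / Replicates: singlicate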
OX1R antag-1: OX1R (HCRTR1) antagonists, primary screen, fluorescence, CHO/OX1R cells, Fluo-8 calcium, orexin A; Orexin/Hypocretin receptor type 1 (Homo sapiens), O43613; Fluo-8 calcium fluorescence; inhibition, % at 5 µM; 330,000 compounds, 0.43% hits; AID 434989, 2010;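 active = inhibition above its plate's threshold, mean inhibition of all tested compounds on the plate plus 3 SD, cut at about 37% in these data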
Target sequence (O43613 whole entry, looked up): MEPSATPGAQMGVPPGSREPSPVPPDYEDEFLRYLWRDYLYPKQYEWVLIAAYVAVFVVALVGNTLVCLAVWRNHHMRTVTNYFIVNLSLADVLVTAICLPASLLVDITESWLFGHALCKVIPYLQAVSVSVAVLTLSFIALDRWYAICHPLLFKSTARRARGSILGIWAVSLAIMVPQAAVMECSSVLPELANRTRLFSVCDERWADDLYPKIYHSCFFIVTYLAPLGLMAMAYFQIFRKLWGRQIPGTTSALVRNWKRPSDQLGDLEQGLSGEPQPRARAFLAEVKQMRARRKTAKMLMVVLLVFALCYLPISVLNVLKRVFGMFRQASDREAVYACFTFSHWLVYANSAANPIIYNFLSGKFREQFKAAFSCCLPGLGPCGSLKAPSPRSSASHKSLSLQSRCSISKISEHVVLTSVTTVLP
TAAR1 antagonist: human TAAR1 antagonists, primary screen, Fluo-8 calcium fluorescence, CHO RD-HGA16 cells; antagonist; 360,000 compounds, 1.5% hits; inhibition, % at 3 µM; Trace amine-associated receptor 1 (Homo sapiens), Q96RJ0; AID 624466, 2012;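 active = inhibition above a per-plate cutoff, the mean inhibition of test compounds on that plate plus 3 SD, cut at about 49% in these data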
Target sequence (Q96RJ0 whole entry, looked up): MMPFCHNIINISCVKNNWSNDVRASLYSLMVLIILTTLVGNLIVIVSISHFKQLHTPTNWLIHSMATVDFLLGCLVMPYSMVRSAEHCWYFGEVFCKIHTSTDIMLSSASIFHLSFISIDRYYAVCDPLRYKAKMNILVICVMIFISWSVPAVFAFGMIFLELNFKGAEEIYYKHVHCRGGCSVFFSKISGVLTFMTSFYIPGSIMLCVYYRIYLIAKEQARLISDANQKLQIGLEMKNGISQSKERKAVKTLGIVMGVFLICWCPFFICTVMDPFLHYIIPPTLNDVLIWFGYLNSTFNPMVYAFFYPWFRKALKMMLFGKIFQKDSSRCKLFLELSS
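Test system: RD-HGA16 CHO cells with stable hTAAR1 and Gα16 / Probe or stimulus: EC80 β-phenethylamine stimulus / Times: seeding 17-24 h prior, 75-min 37 °C, 30-min RT dye loading / Detection: Fluo-8 calcium-sensitive fluorescence / Read-out basis: % inhibition scaled between DMSO and EC80 PEA controls / Repeats: singlicate, one well per test compound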
TAAR1 agonist: human TAAR1 agonists, primary screen, Fluo-8 calcium fluorescence, CHO RD-HGA16 cells. Trace amine-associated receptor 1 (Homo sapiens), Q96RJ0. vehicle wells 0%, saturating PEA agonist 100%. activation, % at 3 µM. 360,000 compounds, 0.99% hits. AID 624467, 2012;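 active = activation above the mean activation of all test compounds in the run plus 3 SD, cut at about 38% in these data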
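Assay system: CHO-derived RD-HGA16 cells with stable Gα16 and human TAAR1; timing: 17-24 h seeding, 75 min 37 °C dye, 30 min RT; read-out: % activation from peak over basal fluorescence ratio, DMSO-to-PEA scaled; measured by: kinetic Fluo-8 calcium fluorescence; benchmarks: low control DMSO, high control PEA (EC100); doses: 3 µM single concentration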
OX1R antag-2: antagonists of human orexin 1 receptor (OX1R); Orexin/Hypocretin receptor type 1 (Homo sapiens), O43613; OX1R-expressing cells, FRET antagonist read-out; inhibition, % at 6.6 µM; 330,000 compounds, 1.8% hits; in the data active = inhibition mostly above about 38%, no sharp cut-off; inactive = mostly below about 40%
nonsel antag count: nonselective antagonists in TAAR1 counter-screen cells, counter-screen for hTAAR1 antagonist project, cell-based, fluorescence, calcium. counterscreen cell line, antagonist mode. shares compounds with TAAR1 antagonist. 2,400 compounds, 77% hits. inhibition, % at 3 µM; in the data active = inhibition above about 22%;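 also: CHO-Ga16 host cells stimulated with ATP at an EC80 level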
TAAR1 antag conf: human TAAR1 antagonists, retest of hits, confirmation, cell-based, fluorescence. TAAR1-expressing cells, fluorescence antagonist read-out. shares compounds with TAAR1 antagonist. 2,400 compounds, 40% hits. inhibition, % at 3 µM; in the data active = inhibition above about 49%;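 also: CHO-Ga16 host cells challenged with agonist PEA near its EC80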
Ga16 nonsel ag: calcium activation in Ga16-expressing cells, counter-screen for TAAR1 antagonist project, cell-based, fluorescence; shares compounds with TAAR1 antagonist; agonist counterscreen; activation, % at 3 µM; 2,400 compounds, 18% hits; AID 651953, 2012; in the data active = activation above about 12%
TAAR1 ag count: TAAR1 activation by candidate antagonists – cell-based, fluorescence, counter-screen for TAAR1 antagonist project. 2,400 compounds, 2% hits. AID 651955, 2012. shares compounds with TAAR1 antagonist. hTAAR1 cell line, agonist mode. activation, % at 3 µM; in the data active = activation above about 37%;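 also: CHO cells stably expressing TAAR1 with calcium dye readout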
Of the large screens only hits and unclear results are named; the others gave an inactive call (follow-up assays come after a bar, where shown). Shown are actives, neighbours in structure and some others; about 4.6% of the full set was active somewhere.

Cc1ccc(S(=O)(=O)N2CCOCC2)cc1NC(=O)COC(=O)CNC(=O)c1ccccc1	none
COc1ccc(N2CCN(C(=O)COC(=O)CCOc3cc(C)ccc3C)CC2)cc1	TAAR1 antagonist 51.0 (no result: GPR7 antag) | nonsel antag count 39.6 | TAAR1 antag conf 52.1 | Ga16 nonsel ag 12.0 | TAAR1 ag count inactive
COC(=O)[C@]12CCCCC=C1N(Cc1cccc3ccccc13)C(=O)[C@H](CC(=O)N1CCCCC1)C2	TAAR1 antagonist 62.3 (no result: GPR7 antag, CHO parental Ca, OX1R antag-1, OX1R antag-2) | nonsel antag count 21.7 | TAAR1 antag conf inactive | Ga16 nonsel ag inactive | TAAR1 ag count inactive
C=CCNC(=O)c1ccccc1NC(=O)c1ccc(Cl)c(S(=O)(=O)Nc2ccccc2)c1	TAAR1 antagonist 54.6 | nonsel antag count 27.9 | TAAR1 antag conf inactive | Ga16 nonsel ag inactive | TAAR1 ag count inactive
CCN1/C(=C\c2ccc3cc(C)ccc3[n+]2CC)Sc2cc(C)c(C)cc21	none (no result: CHO parental Ca, OX1R antag-1, OX1R antag-2)
CCCCN(CC)C(=O)CSc1nc2n[nH]c(C)c2c(=N)n1-c1cccc(C)c1	none
NC(=O)c1nsc(C(=O)N(c2ccccc2F)C(C(=O)NCc2ccc(F)cc2)c2ccc(O)cc2)c1N (stereo not drawn)	TAAR1 antagonist 76.7 | nonsel antag count 33.9 | TAAR1 antag conf inactive | Ga16 nonsel ag inactive | TAAR1 ag count inactive
O=C(Cc1ccc(Br)cc1)Nc1ccccc1Sc1ccccc1	TAAR1 antagonist 58.0 | nonsel antag count inactive | TAAR1 antag conf inactive | Ga16 nonsel ag inactive | TAAR1 ag count inactive
CCOC(=O)c1nn(-c2ccccc2)c(C(=O)OCC)c1N	none
Nc1ncnc2c1ncn2[C@@H]1O[C@H](C(=O)N2CCC[C@@H]2C(=O)OCc2ccccc2)[C@@H](O)[C@H]1O	none (no result: GPR7 antag, CHO parental Ca, OX1R antag-1, OX1R antag-2)
O=C(NCCOc1ccccc1)C1C(=O)Nc2ccccc2C(=O)N1C1CCCCC1 (stereo not drawn)	none (no result: GPR7 antag, CHO parental Ca, OX1R antag-1, OX1R antag-2)
O=C1Nc2ccccc2N=C(c2ccc3c(c2)OCO3)C1N(C(=O)c1ccnc2ccccc12)c1ccccc1 (stereo not drawn)	none (no result: GPR7 antag, CHO parental Ca, OX1R antag-1, OX1R antag-2)
NC(=O)c1nsc(C(=O)N(c2ccc(F)cc2)C(C(=O)NCC2CCCO2)c2ccc3ncccc3c2)c1N (stereo not drawn)	TAAR1 antagonist 49.4 | nonsel antag count 24.7 | TAAR1 antag conf inactive | Ga16 nonsel ag inactive | TAAR1 ag count inactive
CCNC(=S)NNC(=O)c1cc(-c2ccccc2C)nc2ccccc12	none (no result: TAAR1 antagonist, TAAR1 agonist)
O=S1(=O)N[C@H](Cc2ccccc2)COc2cc(N3CCOCC3)ccc21	none (no result: GPR7 antag, CHO parental Ca, OX1R antag-1, OX1R antag-2)
CCN(CC(=O)Nc1c(C(=O)OC)[nH]c2ccc(Cl)cc12)c1ccc2c(c1)OCO2	TAAR1 antagonist 59.7 | nonsel antag count 27.2 | TAAR1 antag conf inactive | Ga16 nonsel ag inactive | TAAR1 ag count inactive
COc1ccc(NC(=O)N2CCN(c3nc(-c4cccc(OC)c4)cs3)CC2)cc1	TAAR1 antagonist 64 | nonsel antag count 38 | TAAR1 antag conf 59 | Ga16 nonsel ag inactive | TAAR1 ag count inactive
COc1ccc(N2CCN(CC(=O)Nc3ccccc3C(=O)NC(C)c3ccccc3)CC2)cc1 (stereo not drawn)	TAAR1 antagonist 60.5 (no result: GPR7 antag, CHO parental Ca, OX1R antag-1, OX1R antag-2) | nonsel antag count inactive | TAAR1 antag conf inactive | Ga16 nonsel ag inactive | TAAR1 ag count inactive
CC1CN(S(=O)(=O)c2cccc(C(=O)NCC(c3cccs3)N3CCOCC3)c2)CC(C)O1 (stereo not drawn)	none (no result: GPR7 antag, CHO parental Ca, OX1R antag-1, OX1R antag-2)
Cc1ccc(S(=O)(=O)N2CCOCC2)cc1NC(=O)COc1ccc(C(=O)c2ccccc2)cc1	TAAR1 antagonist 81.5 (no result: GPR7 antag) | nonsel antag count 36.9 | TAAR1 antag conf 58.6 | Ga16 nonsel ag 13.7 | TAAR1 ag count inactive
COc1ccc(-c2cnc(C(N)=O)c(=O)[nH]2)cc1	none (no result: GPR7 antag, CHO parental Ca, OX1R antag-1, OX1R antag-2)
CCCCN1CC(COCc2ccccc2)Oc2cccc(Oc3ccc(F)cc3OC)c2S1(=O)=O (stereo not drawn)	none (no result: GPR7 antag, CHO parental Ca, OX1R antag-1, OX1R antag-2)
Cc1ccc(C(C(=O)NCc2ccccc2)N(Cc2ccco2)C(=O)c2snc(C(N)=O)c2N)o1 (stereo not drawn)	TAAR1 antagonist 70.8 | nonsel antag count 29.8 | TAAR1 antag conf 56.2 | Ga16 nonsel ag inactive | TAAR1 ag count inactive
COc1ccc(-c2ccccc2)cc1NC(=O)[C@@H]1O[C@H](CO)[C@@H](O)[C@H]1O	none (no result: GPR7 antag, CHO parental Ca, OX1R antag-1, OX1R antag-2)
Cc1c(C(=O)N(Cc2ccccc2)C(C)C)oc2ccc(S(=O)(=O)N3CCOCC3)cc12	TAAR1 antagonist 80 | nonsel antag count 33 | TAAR1 antag conf 61 | Ga16 nonsel ag 13 | TAAR1 ag count inactive
O=C(NCC1CCCO1)C(c1ccc(F)cc1)N(C(=O)Cn1nnc(-c2ccc(F)cc2)n1)c1cccc(O)c1 (stereo not drawn)	TAAR1 antagonist 82.6 | nonsel antag count 35.5 | TAAR1 antag conf 55.1 | Ga16 nonsel ag inactive | TAAR1 ag count inactive
CC1(C(=O)NS(=O)(=O)c2ccc3c(c2)CCO3)CCN1C(=O)C1(c2ccc(Cl)cc2)CCC1 (stereo not drawn)	none (no result: GPR7 antag, CHO parental Ca, OX1R antag-1, OX1R antag-2)
COc1ccccc1CNC(=O)c1cc(-c2ccccc2)nn1CC1CC(c2cccnc2)=NO1 (stereo not drawn)	TAAR1 antagonist 53 (no result: GPR7 antag) | nonsel antag count inactive | TAAR1 antag conf inactive | Ga16 nonsel ag inactive | TAAR1 ag count inactive
O=C(C(=O)N1CCC(CNS(=O)(=O)c2cc(C(F)(F)F)cc(C(F)(F)F)c2)CC1)c1cc2ccccc2o1	none (no result: GPR7 antag, CHO parental Ca, OX1R antag-1, OX1R antag-2)
N#C/C(=C\c1ccc(O)cc1)c1nc2ccccc2o1	none
Cc1ccc(S(=O)(=O)N2CCCC2C(=O)NCc2ccccc2Cl)cc1 (stereo not drawn)	none
COc1ccc(CNC(=O)C(c2ccco2)N(C(=O)c2ccccn2)c2ccccc2)cc1 (stereo not drawn)	TAAR1 antagonist 64.0 | nonsel antag count 22.2 | TAAR1 antag conf inactive | Ga16 nonsel ag inactive | TAAR1 ag count inactive
O=C(Nc1ccc(N2CCOCC2)c(Cl)c1)c1ccc(F)cc1	TAAR1 antagonist 62.9 | nonsel antag count inactive | TAAR1 antag conf inactive | Ga16 nonsel ag inactive | TAAR1 ag count inactive
